Most compounds without a hit are left out; they make up all but 3.7% or so of the library.
KCNQ1 act: human KCNQ1 channel potentiation or activation. P51787. CHO-K1 KCNQ1, thallium flux FluxOR fluorescence; active compounds read high. B-score at 10 µM. 0.35% of 310,000 active. AID 2648;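 active = fluorescence ratio B-score, a plate-corrected score, at least three library SD, with initial intensity B-score within 5 SD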
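assay system = CHO-K1 cells stably expressing KCNQ1 | medium = assay buffer, equal DMSO in all wells | timing = 37 °C overnight plating, 90-min dark dye load, 20-min compound pretreatment | measured by = kinetic FluxOR thallium fluorescence, 10-s 1-Hz baseline, 110-s post-stimulus read | measure = fluorescence change relative to baseline, converted to B score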
KCNK3 block: human KCNK3 channel inhibition, primary screen. O14649. CHO-KCNK3 thallium flux, FluxOR fluorescence; active compounds read low. B-score at 10 µM. 0.84% of 340,000 active;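 active = B-score under library mean minus 4 SD, starting fluorescence ratio at most library mean plus 5 SD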;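 note: more negative B-score means stronger inhibition of thallium flux through KCNK3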
KCNK9 block: blocks the human KCNK9 two-pore domain potassium channel; Q9NPC2; HEK293 KCNK9, FluxOR thallium flux fluorescence; active compounds read low; B-score at 10 µM; 1.2% of 310,000 active;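 active = ratio B-score over 3 SD below the library mean, with starting fluorescence within 5 SD of its mean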;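 note: negative B-score means less thallium flux so channel inhibition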
Kir21 inh: inhibitors of mouse Kir2.1 inward-rectifier potassium channel; P35561; HEK293-Kir2.1, FluxOR thallium flux fluorescence; active compounds read low; B-score at 10 µM; 0.85% of 310,000 active; AID 1672;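 active = fluorescence ratio B-score at or below minus 3 SD of library scores, with starting-brightness B-score within 2 SD, cut at about -4.2 in these data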;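 note: channel flux triggered by added potassium and thallium sulfate stimulus; B-score of peak minus minimum fluorescence over baseline after thallium stimulus; more negative B-score means stronger Kir2.1 block with less thallium influx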
Target sequence (P35561 whole entry, looked up): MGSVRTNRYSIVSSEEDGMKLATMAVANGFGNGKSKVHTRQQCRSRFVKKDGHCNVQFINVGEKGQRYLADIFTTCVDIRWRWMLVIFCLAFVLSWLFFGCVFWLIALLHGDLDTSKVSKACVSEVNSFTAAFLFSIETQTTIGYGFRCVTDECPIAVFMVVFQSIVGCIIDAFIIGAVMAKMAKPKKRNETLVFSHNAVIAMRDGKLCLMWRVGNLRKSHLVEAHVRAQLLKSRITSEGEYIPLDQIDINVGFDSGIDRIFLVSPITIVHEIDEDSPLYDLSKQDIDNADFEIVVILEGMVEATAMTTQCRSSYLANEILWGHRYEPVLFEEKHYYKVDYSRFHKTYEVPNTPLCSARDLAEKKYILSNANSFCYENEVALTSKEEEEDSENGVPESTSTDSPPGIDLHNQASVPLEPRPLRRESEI
KCNQ1 inh: blocks the human KCNQ1 potassium channel. CHO-K1 KCNQ1, FluxOR thallium flux fluorescence; active compounds read high. B-score at 10 µM. 1.3% of 310,000 active. AID 2642;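 active = compounds whose thallium flux B-score, printed positive for inhibition, exceeds three library SD while starting fluorescence stays within three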;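 note: channel opened by potassium depolarization with thallium stimulus after 20 min compound exposure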
hERG rescue: hERG (human) protection from proarrhythmic block; activation (rescue from dofetilide block), less the hit threshold, % at 10 µM; Q12809; CHO-hERG, FluxOR thallium flux, dofetilide IC70 present; 0.51% of 310,000 active; AID 1511;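 active = activation above the mean of controls blocked by dofetilide plus 5 SD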;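 note: thallium influx through hERG after potassium depolarization seen as dye fluorescence rise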
Numbers stand for hits; – = inactive; · = not tested or not shown.

SMILES | KCNQ1 act | KCNK3 block | KCNK9 block | Kir21 inh | KCNQ1 inh | hERG rescue
CC(C)CN(CC(C)C)C(=O)Cc1coc2ccc3ccccc3c12 | – | – | – | -5.8 | – | –
CCc1ccc(-n2ccc(=O)c(C(=O)O)n2)cc1 | – | – | – | – | – | –
Cc1cc(SCC(N)=O)nc(SCC(=O)c2ccccc2)n1 | – | – | – | – | – | –
C=CCn1c(Cc2cccs2)nnc1SC/C=C/c1ccccc1 | – | – | – | -14.9 | – | –
CCCc1nc2c(s1)CCc1onc(-c3ccc(Cl)cc3)c1-2 | – | – | -7.15 | – | – | –
COC(=O)c1ccc(NC(=O)Nc2ccc(F)c(Cl)c2)cc1 | – | – | – | – | 6 | –
O=C(N/N=C/c1ccc(OC2CSC2)cc1)c1ccccc1 | – | – | – | – | – | –
N#Cc1c(NC(=S)NC(=O)C2CCCC2)sc2c1CCCCC2 | – | – | – | – | – | –
Cc1ccc2c(=O)c(C(=O)NCc3cccs3)c[nH]c2c1 | – | – | – | – | – | 4.8
COc1ccc(Cl)cc1C(=O)CSc1nc(N)cc(N)n1 | – | – | – | -4.7 | – | –
Cc1ccc(S(=O)(=O)Nc2cc(C)c(O)cc2C)cc1 | – | – | – | -4.93 | – | –
COc1ccccc1NNC(=O)c1cc(C(C)(C)C)nn1Cc1ccccc1 | – | – | – | – | 6 | –
CCC(C)NC(=O)c1ccc2c(c1)S(=O)(=O)c1ccccc1C2=O (stereo not drawn) | – | – | – | – | – | –
Cc1ccc(NC(=O)CSCC(=O)Nc2ccccc2N2CCCC2)cc1 | – | – | – | -6.66 | – | –
Cc1cc(C)cc(NC(=O)NCc2c(-c3ccccc3)noc2C)c1 | – | – | – | – | – | –
O=C(O)CCSc1nc2ccccc2s1 | – | – | – | – | – | –
CCOC(=O)C1CCN(C(=O)C2CCCN(c3ncnc4c3nc3n4CCCCC3)C2)CC1 (stereo not drawn) | – | – | – | – | – | –
CCOC(=O)C1=C(C)NC(SCC(=O)O)=C(C#N)C1c1ccco1 (stereo not drawn) | – | – | – | – | – | –
N#CC1=C(N)OC2=C(CCc3ccccc32)C1c1ccccc1Cl (stereo not drawn) | – | – | -7.59 | – | – | –
Cn1c(NC(=O)c2ccccc2)cc(=O)n(C)c1=O | – | – | – | – | – | –
CCOc1ccc(-c2c(=O)n(OCC)c3ccccc3[n+]2[O-])cc1 | – | – | – | – | – | –
COc1cc(/C=C/c2ccc3cccc(O)c3n2)cc(OC)c1OC | – | – | – | – | – | –
COc1ccc(Br)cc1CN(C)CC(=O)Nc1cc(Cl)ccc1Cl | – | – | – | -5.67 | – | –
CCN(Cc1ccccc1)C(c1ccc(C)cc1)c1nnnn1C(C)(C)C (stereo not drawn) | – | – | -7.8 | – | – | –
O=C(Nc1c2c(nn1-c1ccc(F)cc1)CS(=O)(=O)C2)c1ccc(Br)o1 | – | – | – | – | – | –
SMILES | KCNQ1 act | KCNK3 block | KCNK9 block | Kir21 inh | KCNQ1 inh | hERG rescue
CCN(CC)c1ccc(/C=N/N2CCOCC2)c(O)c1 | – | – | – | – | – | –
CC(C)C(NC(=O)c1c(F)cccc1F)C(=O)NC1CC(C)(C)NC(C)(C)C1 (stereo not drawn) | – | – | – | – | – | –
O=C(/C=C/c1ccccc1Cl)N(Cc1cccs1)C1CCS(=O)(=O)C1 (stereo not drawn) | – | – | -7.5 | – | – | –
O=C(NC(NNc1ccc([N+](=O)[O-])cc1)(C(F)(F)F)C(F)(F)F)c1ccc(F)cc1 | – | – | – | – | 6 | –
NC(=O)COC(=O)c1ccccc1Nc1ccc(SC(F)F)cc1 | – | – | – | – | – | –
COc1cc(CNCc2ccc(C)cc2)cc(OC)c1OC | – | – | – | – | – | –
COc1ccc(/C=N/NC(=O)CCn2nc(C)cc2C)cc1 | – | – | – | – | – | –
CC1CN(S(=O)(=O)c2ccc(C(=O)N(CCCN(C)C)c3nc4c(Cl)cccc4s3)cc2)CC(C)O1 (stereo not drawn) | – | – | – | – | – | –
Cc1ccc([N+](=O)[O-])c2c1C(N1CC(C)OC(C)C1)C(C)(C)O2 (stereo not drawn) | – | – | – | – | – | 5.4

Screening results (PubChem BioAssay)
